What was measured:
[1] = tested on: atherosclerosis in LDLR KO mice fed high fat diet; assay: Atherosclerosis treatment study; format: in vivo, mouse; conditions: both sexes; IV twice per week for 8 weeks
Summary of the method: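 LDLR KO mice on high-fat diet (20% fat, 0.2% cholesterol, 34% sucrose) from 4 weeks of age. After 14 weeks on diet, IV injection under isoflurane (dorsal penile vein, males; retro-orbital, females) twice weekly for 8 weeks. […] Controls: PBS, scrambled PA. Aortic root sections stained with Oil Red O; plaque area/total root area. n=8–10 mice/group; ANOVA with post-hoc t-test.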

[2] = Treatment study serum chemistry; format: in vivo, mouse; conditions: for Creatine: 6 mg/kg
[3] = TEM analysis of nanofiber formation, diameter and length; format: physicochemical; conditions: 1 mM in PBS, 30 measurements from three images; for Length, Average / Length, Median: ImageJ
Summary of the method: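 Nanofiber diameter and length were measured by hand on TEM images in ImageJ; overlapping fibers ruled out automated tracing.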

[4] = male LDLR KO mice, IV twice per week for 8 weeks

| Compound | reversal of atherosclerosis from baseline levels [1] | liver toxicity: aspartate aminotransferase (AST) in the blood in comparison to PBS, male mice ([2]; mouse, in vivo, iv) | Diameter, Max. [3] | Diameter, Min. [3] | Length, Max. [3] | Length, Min. [3] | Length, Average [3] | Length, Median [3] | liver toxicity: aspartate aminotransferase (AST) in the blood in comparison to PBS, male mice [2, 4] | Creatine ([2]; mouse, in vivo, iv) |
| --- | --- | --- | --- | --- | --- | --- | --- | --- | --- | --- |
| O=C(O)Cc1cccc(OCCCN(Cc2cccc(C(F)(F)F)c2Cl)CC(c2ccccc2)c2ccccc2)c1 [LXR, GW3965, reference compound] | approximately 5% | significantly elevated levels |  |  |  |  |  |  |  |  |
| C16-V2A2E2-C-DWFAKDYFKKAFVEEFAK-NH2 [Scr PA] |  |  | 18.3 nm | 8.8 nm | 1472.9 nm | 30.0 nm | 403.8 nm | 257.6 nm | significantly elevated levels | 0(0–0.1) 0(0–0.1) 0(0–0.1) U/L |
| C16-V2A2E2-G-DWFKAFYDKVAEKFKEAF-NH2 [ApoA1 PA] |  |  | 14.4 nm | 6.2 nm | 2183.3 nm | 39.4 nm | 626.9 nm | 615.9 nm | Neither ApoA1-LXR PAs nor ApoA1 PAs increased AST levels | 0(0–0.1) 0(0–0.1) 0(0–0.1) U/L |
